Results on eleven compounds are retold here after PMC9290029 (ACS Medicinal Chemistry Letters, 2022).

Bounds are passed on as bounds.

Series [1] is described as follows: Pharmacokinetic assessments in rats. The following applies: for AUC: male, Sprague-Dawley, rat, plasma, po; for metabolites detected in plasma (Cmax at 30 mpk): rats, oral. It counts as in vivo, Sprague Dawley rats.
The target in the next series is T1, human NHE3 (Homo sapiens, UniProt P48764).
T1 sequence (P48764 26-834): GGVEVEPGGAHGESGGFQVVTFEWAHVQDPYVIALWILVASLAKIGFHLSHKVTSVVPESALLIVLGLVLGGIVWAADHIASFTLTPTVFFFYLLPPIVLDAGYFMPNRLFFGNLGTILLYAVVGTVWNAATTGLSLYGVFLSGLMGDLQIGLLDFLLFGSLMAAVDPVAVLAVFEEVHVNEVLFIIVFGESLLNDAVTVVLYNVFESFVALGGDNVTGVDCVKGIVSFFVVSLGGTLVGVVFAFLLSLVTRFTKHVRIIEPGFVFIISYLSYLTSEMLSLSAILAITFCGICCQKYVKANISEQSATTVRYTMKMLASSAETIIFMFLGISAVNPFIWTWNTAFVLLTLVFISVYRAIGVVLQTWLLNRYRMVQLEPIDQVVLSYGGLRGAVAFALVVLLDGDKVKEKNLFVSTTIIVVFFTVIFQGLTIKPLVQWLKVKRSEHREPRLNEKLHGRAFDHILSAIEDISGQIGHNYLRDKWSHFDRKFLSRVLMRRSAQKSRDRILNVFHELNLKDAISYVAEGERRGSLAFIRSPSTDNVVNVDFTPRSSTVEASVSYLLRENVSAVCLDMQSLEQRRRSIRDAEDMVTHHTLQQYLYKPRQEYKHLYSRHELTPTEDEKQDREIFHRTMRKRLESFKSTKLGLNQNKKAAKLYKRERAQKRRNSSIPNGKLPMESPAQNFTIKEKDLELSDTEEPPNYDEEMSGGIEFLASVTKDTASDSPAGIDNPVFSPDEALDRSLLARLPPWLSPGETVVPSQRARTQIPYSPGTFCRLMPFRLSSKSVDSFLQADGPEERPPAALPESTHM
Briefly: Cell-based human NHE3 inhibition assay. The following applies: species not stated; data not shown. The method in brief:
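Cell deacidification assay in transfected opossum kidney cells overexpressing human or rat NHE3. Test compounds are applied across a dose range, and inhibition of intracellular pH recovery is followed with a pH-sensitive dye. Potency is reported as pIC50 for each species.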

A further series relates to Sprague Dawley rats. Nature of the series: Rat stool and urine content, stool form scoring. The series is classed as in vivo. As to conditions: for Increase in stool water: criterion: 10% increase from control; for Stool water dose-response: oral 0.1–3.0 mg/kg, criterion: Yes. The method in brief:
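Rats are dosed orally, 3 mg/kg for screening or 0.1, 0.3, 1.0 and 3.0 mg/kg for dose-response, then held in metabolic cages. Urine sodium reduction is measured at 16 h (n = 6 per group; mean ± SEM; one-way ANOVA with Dunnett's test versus vehicle). Stool form is scored 1 (normal) to 5 (watery), and fecal water is given as percent water by weight and percent of control.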

Another series has as its system humans. As to conditions: clinical trials, cited from earlier work.
In series [2] the test system is dialysis patients with hyperphosphatemia. As to conditions: cited from earlier work.

As usually defined, the AUC is concentration integrated over time. Higher therefore signals more exposure. The compound `CN1Cc2c(Cl)cc(Cl)cc2C(c2ccc(S(=O)(=O)NCCOCCOCCNC(=O)NCCOCCOCCNS(=O)(=O)c3ccc(C4CN(C)Cc5c(Cl)cc(Cl)cc54)cc3)cc2)C1` (stereo not drawn) [Compound 23] displayed an AUC in series [1] (17 mg/kg) of under 8 ng·h/mL.

`CN1Cc2c(Cl)cc(Cl)cc2[C@H](c2cccc(S(=O)(=O)NCCOCCOCCNC(=O)Nc3ccc(NC(=O)NCCOCCOCCNS(=O)(=O)c4cccc([C@@H]5CN(C)Cc6c(Cl)cc(Cl)cc65)c4)cc3)c2)C1` [Compound 26]: the “inhibition in the cell assay (maximum reached)” value at human NHE3 is on record as under 100%. For the same compound, the “metabolites detected in plasma (Cmax at 30 mpk)” value in series [1] is recorded as “No metabolites detected”. Also, in the series on Sprague Dawley rats, the “Increase in stool water” value is recorded as “Yes” and the Stool water dose-response result is reported as “Yes”.

In series [1] (23 mg/kg), `CN1Cc2c(Cl)cc(Cl)cc2C(c2ccc(S(=O)(=O)NCCOCCOCCNC(=O)c3ccc(C(=O)NCCOCCOCCNS(=O)(=O)c4ccc(C5CN(C)Cc6c(Cl)cc(Cl)cc65)cc4)cc3)cc2)C1` (stereo not drawn) [Compound 21] yielded an AUC of under 8 ng·h/mL.

Compound `CN1Cc2c(Cl)cc(Cl)cc2C(c2cccc(S(=O)(=O)NCCOCCOCCOCCNC(=O)CCC(=O)NCCOCCOCCOCCNS(=O)(=O)c3cccc(C4CN(C)Cc5c(Cl)cc(Cl)cc54)c3)c2)C1` (stereo not drawn) [Compound 44] returned an AUC in series [1] (28 mg/kg) of under 8 ng·h/mL.

As to `CN1Cc2c(Cl)cc(Cl)cc2C(c2cccc(S(=O)(=O)NCCOCCOCCNC(=O)NCCOCCOCCNS(=O)(=O)c3cccc(C4CN(C)Cc5c(Cl)cc(Cl)cc54)c3)c2)C1` (stereo not drawn) [Compound 22], in series [1] (11 mg/kg), the AUC is under 19 ng·h/mL.

As for `CN1Cc2c(Cl)cc(Cl)cc2C(c2cccc(S(N)(=O)=O)c2)C1` (stereo not drawn) [Compound 1], the “pharmacodynamic (PD) effect in PK studies” value in series [1] (Sprague–Dawley rats) is listed as “absence of a pharmacodynamic (PD) effect”.

`CN1Cc2c(Cl)cc(Cl)cc2C(c2ccc(S(=O)(=O)NCCOCCOCCOCCNC(=O)NCCOCCOCCOCCNS(=O)(=O)c3ccc(C4CN(C)Cc5c(Cl)cc(Cl)cc54)cc3)cc2)C1` (stereo not drawn) [Compound 35]: the AUC in series [1] (5.3 mg/kg) was under 19 ng·h/mL.

For `CN1Cc2c(Cl)cc(Cl)cc2[C@H](c2cccc(S(=O)(=O)NCCOCCOCCNC(=O)NCCCCNC(=O)NCCOCCOCCNS(=O)(=O)c3cccc([C@@H]4CN(C)Cc5c(Cl)cc(Cl)cc54)c3)c2)C1` [Compound 28, tenapanor], in series [1], the “metabolites detected in plasma (Cmax at 30 mpk)” value is given as “No metabolites detected”. For the same compound, in the series with Sprague Dawley rats, the “Increase in stool water” value is recorded as “Yes” and the Stool water dose-response entry is “Yes”. For the same compound, in the series on humans (versus the placebo), the stool consistency entry is “softened stool consistency in a dose-dependent manner”; the “stool frequency and weight” value was “increased stool frequency and weight”. Further, the plasma concentrations with humans (humans, below the quantification limit in >95% of all plasma samples) was under 0.5 ng/mL. For the same compound, the “plasma samples below the quantification limit (0.5 ng/mL)” value in the series on humans (humans) was over 95%. The serum phosphorus levels result in series [2] is reported as “lowered serum phosphorus levels”.

The compound `CN1Cc2c(Cl)cc(Cl)cc2C(c2ccc(S(=O)(=O)NCCOCCOCCOCCNC(=O)c3ccc(C(=O)NCCOCCOCCOCCNS(=O)(=O)c4ccc(C5CN(C)Cc6c(Cl)cc(Cl)cc65)cc4)cc3)cc2)C1` (stereo not drawn) [Compound 37] returned an AUC in series [1] (19 mg/kg) of under 9 ng·h/mL.

`CN1Cc2c(Cl)cc(Cl)cc2C(c2cccc(S(=O)(=O)NCCOCCOCCNC(=O)c3ccc(C(=O)NCCOCCOCCNS(=O)(=O)c4cccc(C5CN(C)Cc6c(Cl)cc(Cl)cc65)c4)cc3)c2)C1` (stereo not drawn) [Compound 20] displayed an AUC in series [1] (22 mg/kg) of under 8 ng·h/mL.

`CN1Cc2c(Cl)cc(Cl)cc2C(c2cccc(S(=O)(=O)NCCOCCOCCOCCNC(=O)NCCOCCOCCOCCNS(=O)(=O)c3cccc(C4CN(C)Cc5c(Cl)cc(Cl)cc54)c3)c2)C1` (stereo not drawn) [Compound 38]: the AUC in series [1] (1.8 mg/kg) is under 75 ng·h/mL.
